What was measured:
[1] = molecular target: T1, Interleukin-1 receptor-associated kinase 4 (Homo sapiens) (UniProt Q9NWZ3); assay: Inhibition of IRAK4 in human HeLa cells lysate at 50 uM pre incubated for 15 mins followed by ATP acyl phosphate probe addition and measured after 10 mins by LC-MS/MS analysis relative to control; type: subcellular; details: time 25.0 min
T1 sequence (whole entry): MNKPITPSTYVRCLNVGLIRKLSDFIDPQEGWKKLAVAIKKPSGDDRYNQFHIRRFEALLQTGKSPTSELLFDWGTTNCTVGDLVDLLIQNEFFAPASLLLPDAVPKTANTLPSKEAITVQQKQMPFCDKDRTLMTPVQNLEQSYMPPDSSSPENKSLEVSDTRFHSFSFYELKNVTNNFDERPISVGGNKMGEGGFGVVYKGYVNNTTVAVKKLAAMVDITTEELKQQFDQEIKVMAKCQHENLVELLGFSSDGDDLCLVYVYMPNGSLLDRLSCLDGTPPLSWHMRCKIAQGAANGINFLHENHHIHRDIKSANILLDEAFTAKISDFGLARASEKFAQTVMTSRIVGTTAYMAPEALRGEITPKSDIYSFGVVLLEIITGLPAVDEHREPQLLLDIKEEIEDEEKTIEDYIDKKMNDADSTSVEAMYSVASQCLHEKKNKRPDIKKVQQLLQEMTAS

[2] = molecular target: Focal adhesion kinase 1 (Homo sapiens, UniProt Q05397); assay: Inhibition of FAK in human HeLa cells lysate at 50 uM pre incubated for 15 mins followed by ADP acyl phosphate probe addition and measured after 10 mins by LC-MS/MS analysis relative to control; type: subcellular; details: time 25.0 min
Sequence of Focal adhesion kinase 1 (Q05397 2-1052 limits assumed): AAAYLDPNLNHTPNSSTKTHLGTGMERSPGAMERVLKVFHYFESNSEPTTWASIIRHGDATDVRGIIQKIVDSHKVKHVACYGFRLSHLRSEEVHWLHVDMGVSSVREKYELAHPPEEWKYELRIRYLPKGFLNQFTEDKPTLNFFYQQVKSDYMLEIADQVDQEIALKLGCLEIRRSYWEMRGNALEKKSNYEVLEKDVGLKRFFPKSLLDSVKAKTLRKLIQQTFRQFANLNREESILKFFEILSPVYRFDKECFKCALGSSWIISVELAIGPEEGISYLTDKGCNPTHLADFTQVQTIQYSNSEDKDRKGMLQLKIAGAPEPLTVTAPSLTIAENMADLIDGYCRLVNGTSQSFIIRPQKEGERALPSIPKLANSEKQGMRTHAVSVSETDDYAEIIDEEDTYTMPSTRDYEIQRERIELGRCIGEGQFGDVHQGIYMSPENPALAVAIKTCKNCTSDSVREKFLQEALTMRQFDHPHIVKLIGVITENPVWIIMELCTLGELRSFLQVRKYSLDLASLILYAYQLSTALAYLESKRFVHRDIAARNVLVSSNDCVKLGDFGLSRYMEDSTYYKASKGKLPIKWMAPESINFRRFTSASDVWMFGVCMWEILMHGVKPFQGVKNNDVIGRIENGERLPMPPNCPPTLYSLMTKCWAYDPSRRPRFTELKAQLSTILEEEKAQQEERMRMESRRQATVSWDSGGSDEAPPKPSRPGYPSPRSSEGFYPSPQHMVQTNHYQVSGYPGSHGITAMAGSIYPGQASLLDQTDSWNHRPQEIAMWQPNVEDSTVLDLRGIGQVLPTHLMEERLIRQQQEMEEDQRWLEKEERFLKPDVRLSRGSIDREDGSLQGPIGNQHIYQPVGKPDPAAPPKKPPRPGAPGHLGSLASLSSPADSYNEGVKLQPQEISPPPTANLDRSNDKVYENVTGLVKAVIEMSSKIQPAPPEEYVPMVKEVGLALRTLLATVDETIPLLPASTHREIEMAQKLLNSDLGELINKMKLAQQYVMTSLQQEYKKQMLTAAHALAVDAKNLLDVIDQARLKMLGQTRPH

[3] = molecular target: Ribosomal protein S6 kinase alpha-3 (Homo sapiens, UniProt P51812); assay: Inhibition of RSK2 domain 2 in human HeLa cells lysate at 2 uM pre incubated for 15 mins followed by ATP acyl phosphate probe addition and measured after 10 mins by LC-MS/MS analysis relative to control; type: subcellular; details: time 25.0 min
Sequence of Ribosomal protein S6 kinase alpha-3 (P51812 whole entry, the tested form may be a part): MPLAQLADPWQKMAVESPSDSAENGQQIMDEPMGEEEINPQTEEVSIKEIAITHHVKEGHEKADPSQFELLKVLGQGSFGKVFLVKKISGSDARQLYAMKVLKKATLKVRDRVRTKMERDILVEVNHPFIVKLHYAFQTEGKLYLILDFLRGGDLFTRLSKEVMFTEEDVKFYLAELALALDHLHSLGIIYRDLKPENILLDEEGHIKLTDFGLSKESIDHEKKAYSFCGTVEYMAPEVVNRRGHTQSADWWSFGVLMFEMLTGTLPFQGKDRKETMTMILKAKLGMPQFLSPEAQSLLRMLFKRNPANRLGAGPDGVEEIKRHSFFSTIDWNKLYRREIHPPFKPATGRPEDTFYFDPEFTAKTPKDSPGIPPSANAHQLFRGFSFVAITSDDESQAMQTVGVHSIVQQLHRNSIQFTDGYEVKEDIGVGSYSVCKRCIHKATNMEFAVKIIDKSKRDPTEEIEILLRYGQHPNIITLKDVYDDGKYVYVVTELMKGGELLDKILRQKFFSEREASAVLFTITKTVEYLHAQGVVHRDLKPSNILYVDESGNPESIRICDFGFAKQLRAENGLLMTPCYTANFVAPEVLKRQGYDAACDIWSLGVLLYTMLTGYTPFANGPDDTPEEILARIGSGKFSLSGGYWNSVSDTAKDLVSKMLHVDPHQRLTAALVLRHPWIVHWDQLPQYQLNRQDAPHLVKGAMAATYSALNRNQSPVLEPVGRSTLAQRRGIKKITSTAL

[4] = molecular target: Tyrosine-protein kinase ABL (Homo sapiens, UniProt P00519+P42684); assay: Inhibition of ABL1/2 in human HeLa cells lysate pre incubated for 15 mins followed by ATP acyl phosphate probe addition and measured after 10 mins by LC-MS/MS analysis; type: subcellular
How it was run: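 HeLa cell lysates (5 mg/mL total protein) were preincubated with inhibitor at 0, 0.8, 2, 10 or 50 μM for 15 min. ATP or ADP acylphosphate probe was then added (5 μM final) for 10 min, and reactions were stopped with urea. Up to four fragment ions per kinase probe-peptide were quantified by targeted MS. % inhibition was taken relative to untreated lysate. Run in duplicate.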

[5] = Inhibition of MST4/YSK1 in human HeLa cells lysate at 10 uM pre incubated for 15 mins followed by ATP acyl phosphate probe addition and measured after 10 mins by LC-MS/MS analysis relative to control; details: 25 min, condition cancer
[6] = molecular target: Mitogen-activated protein kinase kinase kinase 2 (Homo sapiens) (UniProt Q9Y2U5); assay: Inhibition of MAP3K2 in human HeLa cells lysate at 10 uM pre incubated for 15 mins followed by ADP acyl phosphate probe addition and measured after 10 mins by LC-MS/MS analysis relative to control; type: subcellular; details: time 25.0 min
Sequence of Mitogen-activated protein kinase kinase kinase 2 (Homo sapiens) (Q9Y2U5 whole entry): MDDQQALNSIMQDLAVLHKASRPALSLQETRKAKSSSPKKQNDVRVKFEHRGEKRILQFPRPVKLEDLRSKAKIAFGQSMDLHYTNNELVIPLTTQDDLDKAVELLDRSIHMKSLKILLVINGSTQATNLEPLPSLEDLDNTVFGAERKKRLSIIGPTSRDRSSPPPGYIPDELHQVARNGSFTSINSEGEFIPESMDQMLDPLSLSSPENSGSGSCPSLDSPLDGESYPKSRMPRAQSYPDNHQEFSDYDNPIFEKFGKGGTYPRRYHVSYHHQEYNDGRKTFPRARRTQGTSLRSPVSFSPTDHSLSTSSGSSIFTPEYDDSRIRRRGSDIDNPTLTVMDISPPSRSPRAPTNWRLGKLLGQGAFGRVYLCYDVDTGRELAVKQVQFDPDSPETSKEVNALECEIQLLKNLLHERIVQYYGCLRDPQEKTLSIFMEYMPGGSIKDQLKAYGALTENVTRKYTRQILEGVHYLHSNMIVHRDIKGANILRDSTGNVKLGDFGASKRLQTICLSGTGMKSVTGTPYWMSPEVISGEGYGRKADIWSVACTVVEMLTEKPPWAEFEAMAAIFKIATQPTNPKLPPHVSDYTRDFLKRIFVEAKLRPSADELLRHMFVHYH

[7] = molecular target: STE20-like serine/threonine-protein kinase (Homo sapiens, UniProt Q9H2G2); assay: Inhibition of SLK in human HeLa cells lysate at 50 uM pre incubated for 15 mins followed by ATP acyl phosphate probe addition and measured after 10 mins by LC-MS/MS analysis relative to control; type: subcellular; details: time 25.0 min
Sequence of STE20-like serine/threonine-protein kinase (Q9H2G2 whole entry, looked up): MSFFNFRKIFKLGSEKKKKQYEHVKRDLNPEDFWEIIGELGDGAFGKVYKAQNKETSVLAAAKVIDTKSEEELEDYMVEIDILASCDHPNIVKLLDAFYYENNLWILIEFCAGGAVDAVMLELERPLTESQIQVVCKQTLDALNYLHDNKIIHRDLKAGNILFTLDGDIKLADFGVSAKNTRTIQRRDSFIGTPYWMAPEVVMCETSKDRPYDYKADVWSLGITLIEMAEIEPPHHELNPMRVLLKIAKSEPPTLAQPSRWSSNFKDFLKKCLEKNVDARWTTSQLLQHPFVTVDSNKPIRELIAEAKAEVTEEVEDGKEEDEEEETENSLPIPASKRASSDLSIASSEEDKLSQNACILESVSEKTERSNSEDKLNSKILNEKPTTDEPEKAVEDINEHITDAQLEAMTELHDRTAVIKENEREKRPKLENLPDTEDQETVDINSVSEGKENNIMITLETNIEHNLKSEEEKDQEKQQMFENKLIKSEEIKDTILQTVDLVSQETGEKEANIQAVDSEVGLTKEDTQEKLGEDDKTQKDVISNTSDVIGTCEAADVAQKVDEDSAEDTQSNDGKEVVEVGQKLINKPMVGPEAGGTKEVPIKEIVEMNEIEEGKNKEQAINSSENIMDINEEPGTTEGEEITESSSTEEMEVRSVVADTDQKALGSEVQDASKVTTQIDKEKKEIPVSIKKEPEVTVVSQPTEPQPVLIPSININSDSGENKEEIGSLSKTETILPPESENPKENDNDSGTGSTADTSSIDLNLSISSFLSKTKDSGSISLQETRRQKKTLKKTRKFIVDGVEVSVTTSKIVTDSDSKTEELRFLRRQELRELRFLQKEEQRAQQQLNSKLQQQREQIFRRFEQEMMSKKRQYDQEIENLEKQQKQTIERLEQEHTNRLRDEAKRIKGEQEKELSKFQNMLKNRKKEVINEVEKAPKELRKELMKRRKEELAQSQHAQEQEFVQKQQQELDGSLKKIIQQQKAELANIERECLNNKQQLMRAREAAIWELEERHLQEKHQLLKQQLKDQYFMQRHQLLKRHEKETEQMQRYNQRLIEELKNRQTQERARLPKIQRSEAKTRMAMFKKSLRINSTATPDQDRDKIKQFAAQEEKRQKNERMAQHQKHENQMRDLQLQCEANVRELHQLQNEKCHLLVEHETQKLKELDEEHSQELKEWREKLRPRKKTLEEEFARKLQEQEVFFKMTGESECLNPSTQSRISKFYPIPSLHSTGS

[8] = Plasma concentration in C57Bl/6 mouse at 50 mg/kg, ip administered for 4 day and measured 8 hr post last dose by LC-MS/MS analysis; type: ADME, organism-based
[9] = molecular target: Serine/threonine-protein kinase B-raf (Homo sapiens, UniProt P15056); assay: Inhibition of BRAF in human HeLa cells lysate pre incubated for 15 mins followed by ADP acyl phosphate probe addition and measured after 10 mins by LC-MS/MS analysis; type: subcellular
How it was run: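 KiNativ-type profiling in HeLa lysate (5 mg/mL total protein). Lysate preincubated 15 min with inhibitor at 50, 10, 2, 0.8 or 0 μM, then ATP or ADP acylphosphate probe added (5 μM final) for 10 min. Reaction stopped with urea and analysed by targeted MS, using up to four fragment ions per kinase peptide-probe conjugate. % inhibition calculated against untreated lysate. Duplicate reactions.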

[10] = molecular target: Serine/threonine-protein kinase PLK1 (Homo sapiens, UniProt P53350); assay: Inhibition of PLK1 in human HeLa cells lysate at 2 uM pre incubated for 15 mins followed by ADP acyl phosphate probe addition and measured after 10 mins by LC-MS/MS analysis relative to control; type: subcellular; details: time 25.0 min
Sequence of Serine/threonine-protein kinase PLK1 (P53350 whole entry): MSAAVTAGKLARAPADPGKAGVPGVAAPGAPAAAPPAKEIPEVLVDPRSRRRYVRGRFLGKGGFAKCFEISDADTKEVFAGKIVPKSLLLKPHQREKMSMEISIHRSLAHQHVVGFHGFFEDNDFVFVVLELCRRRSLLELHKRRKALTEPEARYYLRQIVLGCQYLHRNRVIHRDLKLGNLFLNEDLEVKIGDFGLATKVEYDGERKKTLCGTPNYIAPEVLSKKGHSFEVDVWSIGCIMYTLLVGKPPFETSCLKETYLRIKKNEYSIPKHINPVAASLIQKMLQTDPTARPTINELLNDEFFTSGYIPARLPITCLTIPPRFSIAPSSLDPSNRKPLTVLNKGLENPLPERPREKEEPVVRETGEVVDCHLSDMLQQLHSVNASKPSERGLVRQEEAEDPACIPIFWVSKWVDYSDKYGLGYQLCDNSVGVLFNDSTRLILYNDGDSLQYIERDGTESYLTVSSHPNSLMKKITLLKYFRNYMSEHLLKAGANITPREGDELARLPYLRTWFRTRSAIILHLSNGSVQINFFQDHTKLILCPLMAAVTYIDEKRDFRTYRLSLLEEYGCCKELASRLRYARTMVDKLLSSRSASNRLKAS

[11] = molecular target: Cyclin-dependent kinase 8/19 (Homo sapiens, UniProt P49336+Q9BWU1); assay: Inhibition of CDK8/CDK11 in human HeLa cells lysate pre incubated for 15 mins followed by ATP acyl phosphate probe addition and measured after 10 mins by LC-MS/MS analysis; type: subcellular
How it was run: (§1)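 KiNativ profiling in HeLa lysate (5 mg/mL total protein). Lysate incubated 15 min with inhibitor at 50, 10, 2, 0.8 or 0 μM. ATP or ADP acylphosphate probe then added (5 μM final) and reacted 10 min. Reaction stopped with urea and analysed by targeted MS, using up to four fragment ions per kinase peptide-probe conjugate. % inhibition taken against untreated lysate. Run in duplicate.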

[12] = Toxicity in C57Bl/6 mouse assessed as effect on creatinine level at 50 mg/kg, ip for 14 days (reference value: < 0.2 mg/dl); type: organism-based; details: in vivo, 336 h, time 14 day
[13] = molecular target: Serine/threonine-protein kinase Chk2 (Homo sapiens, UniProt O96017); assay: Inhibition of CHK2 in human HeLa cells lysate at 2 uM pre incubated for 15 mins followed by ADP acyl phosphate probe addition and measured after 10 mins by LC-MS/MS analysis relative to control; type: subcellular; details: time 25.0 min
[14] = molecular target: Calcium/calmodulin-dependent protein kinase kinase 1 (Homo sapiens, UniProt Q8N5S9); assay: Inhibition of CAMKK1 in human HeLa cells lysate at 50 uM pre incubated for 15 mins followed by ADP acyl phosphate probe addition and measured after 10 mins by LC-MS/MS analysis relative to control; type: subcellular; details: time 25.0 min; how it was run: as §1
Sequence of Calcium/calmodulin-dependent protein kinase kinase 1 (Q8N5S9 whole entry, looked up): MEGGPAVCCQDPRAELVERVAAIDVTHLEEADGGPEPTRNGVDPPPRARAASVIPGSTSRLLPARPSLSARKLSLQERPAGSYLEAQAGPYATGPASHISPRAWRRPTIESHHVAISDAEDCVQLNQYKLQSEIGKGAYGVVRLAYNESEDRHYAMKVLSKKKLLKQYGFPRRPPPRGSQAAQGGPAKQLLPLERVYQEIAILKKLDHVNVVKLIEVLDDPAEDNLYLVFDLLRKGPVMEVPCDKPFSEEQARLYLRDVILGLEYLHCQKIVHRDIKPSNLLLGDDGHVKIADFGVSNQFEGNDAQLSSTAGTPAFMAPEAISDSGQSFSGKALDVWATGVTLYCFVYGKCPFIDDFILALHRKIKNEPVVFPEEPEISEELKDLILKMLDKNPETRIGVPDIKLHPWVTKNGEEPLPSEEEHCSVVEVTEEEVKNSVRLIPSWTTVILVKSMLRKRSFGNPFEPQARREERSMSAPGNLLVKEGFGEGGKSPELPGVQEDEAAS

[15] = molecular target: T1, Interleukin-1 receptor-associated kinase 4 (Homo sapiens); assay: Inhibition of IRAK4 in human HeLa cells lysate at 10 uM pre incubated for 15 mins followed by ATP acyl phosphate probe addition and measured after 10 mins by LC-MS/MS analysis relative to control; type: subcellular; details: time 25.0 min

Q: Which inhibition [1] does the source give for CCOc1cc(N2CCC(O)CC2)ccc1Nc1ncc2c(n1)N(C)c1ccccc1C(=O)N2C here?
A: 15.6%

Q: What about the inhibition [2] of the same compound?
A: 58.1%

Q: What about the inhibition [3] of the same compound?
A: -9.6%

Q: And the IC50 [4]?
A: > 50 µM

Q: And the inhibition at 10 µM [5]?
A: 5.1%

Q: What about the inhibition [6] of the same compound?
A: 36.2%

Q: And the inhibition [7]?
A: 5.7%

Q: And the concentration at 96 h [8]?
A: 9 µM

Q: What about the IC50 [9] of the same compound?
A: > 50 µM

Q: What about the inhibition [10] of the same compound?
A: 0%

Q: What about the IC50 [11] of the same compound?
A: > 50 µM

Q: What about the Activity [12] of the same compound?
A: < 0.2 mg/dL

Q: What about the inhibition [13] of the same compound?
A: 7.6%

Q: And the inhibition [14]?
A: 17%

Q: What about the inhibition [15] of the same compound?
A: 10.5%

Source: ChEMBL document CHEMBL5661979, “Pharmacological inhibition of BMK1 suppresses tumor growth through promyelocytic leukemia protein” (Cancer Cell, 2010)
